MDM2 E3 inh – MDM2-luciferase reporter signal enhancers, primary screen, MDM2 E3 ligase inhibitor project, cell-based, luminescence, 1536-well | 0.11% of 210,000 active | signal enhancement, % at 5 µM | cell-based MDM2 ubiquitination luciferase reporter, 2 h; 0 = plate control, 100 = twice control, blank-subtracted;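 active = signal enhancement of 30% or more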;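 note: luminescence tracks abundance of the self-degrading MDM2-luciferase fusion protein; higher signal means inhibition of MDM2 E3 ligase activity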
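system = mammalian cells stably expressing self-ubiquitinating, self-degrading MDM2 E3–luciferase fusion | quantity = 2000 cells per well seeded | incubation = 4 h cell settling then 2 h compound exposure, 37 °C | signal = SteadyLite luminescence, 15 min reagent step | benchmarks = plate control and blank wells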
Mdm2 MdmX PPI – inhibitors of human Mdm2-MdmX association, primary screen, cell-based, luminescence, split luciferase, SaOS-2, uHTS; 3% of 330,000 active; Protein Mdm4 (Homo sapiens) + E3 ubiquitin-protein ligase Mdm2 (Homo sapiens), …; SaOS-2 split-luciferase Mdm2/MdmX complementation; inhibition, % at 8 µM;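 active = inhibition of at least 50% at 8 µM in the primary screen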
Target sequence (O15151 whole entry, looked up): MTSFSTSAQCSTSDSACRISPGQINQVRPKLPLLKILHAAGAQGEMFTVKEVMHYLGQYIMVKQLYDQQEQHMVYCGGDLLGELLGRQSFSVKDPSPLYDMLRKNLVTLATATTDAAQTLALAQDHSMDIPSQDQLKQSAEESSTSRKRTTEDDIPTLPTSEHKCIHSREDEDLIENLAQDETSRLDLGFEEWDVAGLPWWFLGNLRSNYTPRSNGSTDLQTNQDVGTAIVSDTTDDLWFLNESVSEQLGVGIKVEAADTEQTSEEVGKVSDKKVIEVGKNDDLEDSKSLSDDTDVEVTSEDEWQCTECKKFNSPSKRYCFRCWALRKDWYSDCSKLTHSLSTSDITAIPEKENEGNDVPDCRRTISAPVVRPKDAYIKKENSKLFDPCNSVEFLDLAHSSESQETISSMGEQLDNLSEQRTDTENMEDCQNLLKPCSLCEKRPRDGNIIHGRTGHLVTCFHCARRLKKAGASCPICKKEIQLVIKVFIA
Target sequence (Q00987 whole entry, looked up): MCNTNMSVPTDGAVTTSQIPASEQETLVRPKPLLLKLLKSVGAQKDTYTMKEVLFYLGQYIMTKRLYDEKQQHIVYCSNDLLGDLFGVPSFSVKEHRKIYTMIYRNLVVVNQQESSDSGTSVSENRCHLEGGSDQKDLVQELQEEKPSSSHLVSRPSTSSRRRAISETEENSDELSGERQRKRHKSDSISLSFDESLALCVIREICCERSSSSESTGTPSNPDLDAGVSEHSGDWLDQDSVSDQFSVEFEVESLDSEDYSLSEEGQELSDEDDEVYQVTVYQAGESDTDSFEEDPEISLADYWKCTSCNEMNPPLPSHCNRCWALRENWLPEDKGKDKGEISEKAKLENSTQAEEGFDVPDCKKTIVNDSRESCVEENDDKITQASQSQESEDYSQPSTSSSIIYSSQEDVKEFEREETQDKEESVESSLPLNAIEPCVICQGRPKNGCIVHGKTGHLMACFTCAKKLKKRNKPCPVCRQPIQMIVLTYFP
XBP1 UPR activ – activators of adaptive XBP1 UPR arm, primary screen, cell-based, CHO-XBP1 luciferase reporter, luminescence, uHTS. activation, % at 20 µM. 0.33% of 330,000 active. IRE1-XBP1 UPR activation; percent of tunicamycin response, DMSO as zero;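 active = versus positive control, 20 µM dose yields 30% or more activation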
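Material: CHO-XBP1 cells stably carrying IRE1-XBP1-driven luciferase reporter | Medium: F12 with 10% serum | Compound dosing: 20 µM single concentration, DMSO 1% | Incubation: Overnight seeding at 37 °C, 6 h compound treatment at 37 °C | Detection: Steady-Glo luminescence read | Read-out basis: % activation of reporter signal versus tunicamycin and DMSO controls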
CHOP UPR activ – activators of apoptotic CHOP UPR arm, primary screen, cell-based, CHO-CHOP luciferase reporter, luminescence, uHTS; activation, % at 10 µM; AID 449763, 2010; UPR activation; percent of tunicamycin response over DMSO baseline; 0.34% of 330,000 active;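 active = at 10 µM dose, activation of 40% or more, normalized to positive control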
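System: CHO-CHOP luciferase reporter cell line | Buffer or medium: F12 medium containing 10% fetal bovine serum | Doses: One dose, 10 µM in 0.5% DMSO | Times: 6 h compound exposure at 37 °C after overnight seeding | Signal: Luciferase luminescence | Read-out: % activation vs tunicamycin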
Dynein transport – inhibitors of GR-EGFP nuclear translocation, primary screen, dynein cargo transport inhibitor project, imaging, high-content, 3617.4 mouse cells; test concentration mostly 20 µM; stimulated with dexamethasone, 1 µM; hits give low values; z-score, hits read low; 0.47% of 220,000 active;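 active = plate z-score of nuclear minus cytoplasmic receptor signal below a set negative limit, without overly bright fluorescence or cell loss, cut at about -3.5 in these data, passing the limit was not always enough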;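 note: z-score of nuclear minus cytoplasmic ring GR-EGFP intensity difference per well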
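Buffer or medium: tet-free medium with charcoal-stripped serum / Also added: dexamethasone agonist, 1.0 µM final, for 30 min / Timing: induction 48 h, compound 1 h, agonist 30 min / Measured by: high-content fluorescence imaging after fixation / Read-out: nuclear-to-cytoplasmic GR-EGFP distribution per well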
Beta2AR agonist – beta2AR agonists driving receptor internalization, primary screen, cell-based, FAP fluorogen, flow cytometry. Beta-2 adrenergic receptor (Homo sapiens), P07550. Am2.2-beta2AR cells. response, % (test concentration not listed). 0.43% of 340,000 active;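 active = response above a set limit, near 3 SD of response in nonfluorescent compounds, cut at about 42% in these data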
Mdm2-MdmX conf – Mdm2-MdmX complex disruptors, retested hits, confirmation, luminescence, single concentration; shares compounds with Mdm2 MdmX PPI; Mdm2-MdmX binding, luminescent assay; inhibition, % at 8 µM; 55% of 10,000 active; AID 489028, 2010; in the data active = inhibition above about 40%
Full FLuc ctr – full-length luciferase signal inhibition, confirmation, counter-screen for Mdm2/MdmX interaction inhibitor project, cell-based, single concentration, SaOS-2 | 77% of 6,200 active | inhibition, % at 8 µM | SaOS-2 full-length luciferase counterscreen, luminescence | shares compounds with Mdm2 MdmX PPI | AID 504607, 2011;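 active = mean inhibition at 8 µM reaching about 37%, which flags the compound as non-specific, limit read from the data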;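 note: p53-null SaOS-2 cells with luciferase driven by a doxycycline-inducible promoter; compound on cells about two nights before reading with doxycycline added after day one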
A number is an active result; 0 = inactive; - = not tested or not shown; ! = not confirmed by another sample. Rows were chosen to be rich in hits. Some 3.7% of all compounds tested hit in one or more screens of this group.

SMILES	MDM2 E3 inh	Mdm2 MdmX PPI	XBP1 UPR activ	CHOP UPR activ	Dynein transport	Beta2AR agonist	Mdm2-MdmX conf	others
COc1ccccc1C1c2[nH]c3ccccc3c2C[C@H]2C(=O)N(C3CCN(Cc4ccccc4)CC3)CC(=O)N12 (stereo partly specified)	-	54	0	0	-	0	0	Full FLuc ctr=90
COc1ccc(-c2nsc3c(N4CCCCC4)ncnc23)cc1	0	66	0	0	0	0	70	Full FLuc ctr=55
FC(F)(F)c1nnc2c(Sc3ccccc3)nc3ccccc3n12	0	68	0	0	0	0	0
O=S(=O)(c1ccc(Br)cc1F)N1CCC(O)CC1	-	-	-	-	-	0	-
CC[C@]12c3[nH]c4ccccc4c3CCN1C(=O)C(CC(=O)NC/C=C(\C)CCC=C(C)C)C[C@@H]2C(=O)N1CCN(C(=O)c2ccco2)CC1 (stereo partly specified)	-	54.2	0	0	-	0	0
COc1cc(NC(=O)c2ccc(F)cc2)ccc1NC(=O)c1cc2ccccc2o1	-	0	0	0	-	0	-
CCc1noc(C)c1C(=O)N1CCC(CCC(=O)Nc2cccc(OC)c2)CC1	-	0	0	0	-	0	-
CCN(CC(=O)Nc1c(F)cccc1F)C(=O)C1CCN(c2ncnc3sc(C)c(C)c23)CC1	-	0	0	0	-	0	-
CCCCCCCCCCCCCCCCn1cc[n+](C)c1	0	93	0	0	0	0	91	Full FLuc ctr=0
O=C(CSc1ccc2nnc(-c3ccccn3)n2n1)Nc1ccc(F)cc1F	-	0	0	0	-	0	-
CCN1/C(=C/C=C/C=C/c2sc3ccccc3[n+]2CC)Sc2ccccc21	-	91	0	0	0	-	82	Full FLuc ctr=44
OCCNCc1c(OCc2ccc(Cl)cc2)ccc2ccccc12	-	53	0	0	-	0	41	Full FLuc ctr=70
NNc1ncnc2scc(-c3ccc(Cl)cc3)c12	0	0	0	0	0	0	-
CN(C)CCC(O)(c1ccccc1)c1ccccc1Cl (stereo unspecified)	-	-	-	-	-	0	-
CCOc1cc(S(=O)(=O)N2CCC(Cc3ccccc3)CC2)c(OCC)cc1-n1cnnn1	0	0	0	0	0	0	-
CCOc1ccc(-n2nnnc2-c2nc3ccccc3s2)cc1	0	74.4	0	0	0	0	48.7	Full FLuc ctr=88.5
O=C1/C(=C/c2ccccc2)NC(=S)N1C(c1ccccc1)c1ccccc1	0	51	0	0	0	0	59	Full FLuc ctr=61
COc1cc2nc(N3CCN(C(=O)c4ccco4)CC3)nc(N)c2cc1OC	-	96	0	0	0	0	51!	Full FLuc ctr=57
Cn1ccnc1C(=O)c1cc(SCC(=O)NC2CC2)nc2ccccc12	0	0	0	0	0	0	-
CCN(CC(=O)Nc1c(F)cccc1F)C(=O)c1ccc(S(=O)(=O)N(CC)c2ccccc2)cc1	-	-	-	-	-	0	-
Cc1ccc(N/C=C/C(=O)c2ccc(C)cc2)cc1	0	0	0	0	0	0	-
COc1ccc(OCC(O)CNC(C)c2ccccc2)cc1 (stereo unspecified)	-	0	0	0	-	0	-
CCOC(=O)C1CCCN(CCC(=O)Nc2ccc(Br)c(C)c2)C1 (stereo unspecified)	-	0	0	0	-	0	-
CN(C)CCCN(C(=O)CCS(=O)(=O)c1ccccc1)c1nc2cc3c(cc2s1)OCO3	-	66	0	0	-	0	61	Full FLuc ctr=56
Cc1ccc(NC(=O)C2=CC(c3cccs3)=NS(=O)(=O)N2C)cc1	-	53	0	0	-	0	0
SMILES	MDM2 E3 inh	Mdm2 MdmX PPI	XBP1 UPR activ	CHOP UPR activ	Dynein transport	Beta2AR agonist	Mdm2-MdmX conf	others
Cc1c(C(=O)N/N=C/c2ccccc2)[nH]c2ccc(Cl)cc12	0	57	0	0	0	0	51	Full FLuc ctr=59
COc1ccc(OC)c(CNS(=O)(=O)c2cc(CN3C(=O)c4cccnc4C3=O)ccc2OC)c1	-	0	0	0	-	0	-
Cc1ccc2oc(/N=C(\N)NC(=O)C3CC3)nc2c1	0	0	0	0	0	0	-
O=C(Cn1c(=O)oc2ccccc21)Nc1n[nH]c(=S)s1	0	0	0	0	0	0	-
CCOc1cc(-c2cc(-c3ccc(N)cc3)nc(N)c2C#N)ccc1O	0	51	0	0	0	0	0	Full FLuc ctr=124
N/C(=N\OC(=O)C(c1ccccc1)c1ccccc1)c1cccnc1	0	51.5	0	0	0	0	0
O=C1NC(=O)/C(=C\c2ccsc2)N1	0	0	0	0	0	0	-
CC(C)C(=O)Nc1ccc2c(c1)Cc1cc(NC(=O)C(C)C)ccc1-2	-	0	0	0	-	0	-
CC(C)N(C(=O)[C@H]1CC(CC(=O)NCC23CC4CC(CC(C4)C2)C3)C(=O)N2CCc3c([nH]c4ccccc34)[C@]12C)C(C)C (stereo partly specified)	-	59	0	0	-	0	0
CC(=O)Nc1ccc(S(=O)(=O)NCC(=O)N2CCN(S(=O)(=O)c3cccs3)CC2)cc1	-	0	0	0	-	0	-
COc1ccc(-c2nc(-c3ccccc3)c(-c3cccs3)[nH]2)cc1OC	0	0	0	0	0	0	-
COc1cc(C2c3c(n[nH]c3C)C(=O)N2c2ccc(Br)cc2)ccc1O (stereo unspecified)	0	56	0	0	0	0	0
